Experimental data pooled from the literature.
Protocols differ between the studies behind these lines.
Target: Serine/threonine-protein kinase OSR1 (OXSR1, Homo sapiens, UniProt O95747)

Compound	effect on	action	method	concentration	quantity	value
C#Cc1cc(-c2cc(Nc3nc(N[C@@H](C)c4ccc(F)cn4)ncc3Cl)n[nH]2)ccc1C=O	enzyme activity	inhibitor		0.2 µM	inhibition	18.2%
C=CC(=O)N1CCC([C@@H]2CCNc3c(C(N)=O)c(-c4ccc(Oc5ccccc5)cc4)nn32)CC1	enzyme activity	inhibitor		1 µM	inhibition	0%
Cc1ccc(NC(=O)c2ccnc(C(F)(F)F)c2)cc1-c1cc(OCCO)nc(N2CCOCC2)c1	binding			1 µM	remaining binding	89%
CCCCC(=O)Nc1ccc(-c2ccc3ncn(CCC)c(=O)c3c2)cn1	binding		competition with immobilised ligand	0.5 µM	remaining binding	100%
CC(C)S(=O)(=O)c1ccc2nccc(Nc3ccc4sc(C5CCCC5)nc4c3)c2c1	enzyme activity	inhibitor		1 µM	activity vs control	108%
CO[C@@H]1[C@H](N(C)C(=O)c2ccccc2)C[C@H]2O[C@]1(C)n1c3ccccc3c3c4c(c5c6ccccc6n2c5c31)C(=O)NC4	enzyme activity	inhibitor		1 µM	inhibition	24%
Cc1cc(O)c(-c2ccc([C@@H](C)CN(C)C)cc2)c2c1[nH]c(=O)c1sccc12	enzyme activity	inhibitor		0.1 µM	inhibition	6.5%
C[C@H]1CC[C@H](n2c3cnccc3c3cnc(Nc4ccc5c(n4)CCN(C(=O)CO)C5)nc32)CC1	cell-free assay			1 µM	remaining signal	100%
